One block for each compound: values may come before it. Activity calls are given as the source filed them. The rule behind the calls is not given here.
Assays:
[1] = molecular target: T1, Tyrosine-protein phosphatase non-receptor type 1 (Homo sapiens, UniProt P18031); test: Inhibition of GST-tagged PTP1B (unknown origin) using pNPP as substrate measured for 2 mins by colorimetric analysis
T1 sequence (P18031 whole entry): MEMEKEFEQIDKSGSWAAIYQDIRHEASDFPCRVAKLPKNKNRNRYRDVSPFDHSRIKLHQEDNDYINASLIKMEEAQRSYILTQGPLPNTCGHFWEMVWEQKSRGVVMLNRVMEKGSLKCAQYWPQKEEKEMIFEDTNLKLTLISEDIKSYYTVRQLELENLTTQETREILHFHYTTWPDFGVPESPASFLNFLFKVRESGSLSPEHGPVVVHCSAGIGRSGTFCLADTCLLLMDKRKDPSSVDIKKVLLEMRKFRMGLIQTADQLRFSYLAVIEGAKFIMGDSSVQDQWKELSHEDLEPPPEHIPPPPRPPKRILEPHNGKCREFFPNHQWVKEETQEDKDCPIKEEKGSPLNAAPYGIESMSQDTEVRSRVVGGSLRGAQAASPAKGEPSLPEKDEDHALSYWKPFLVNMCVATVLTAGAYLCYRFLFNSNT

[2] = molecular target: T2, Tyrosine-protein phosphatase non-receptor type 2 (Homo sapiens, UniProt P17706); test: Inhibition of TCPTP (unknown origin)
T2 sequence (P17706 whole entry): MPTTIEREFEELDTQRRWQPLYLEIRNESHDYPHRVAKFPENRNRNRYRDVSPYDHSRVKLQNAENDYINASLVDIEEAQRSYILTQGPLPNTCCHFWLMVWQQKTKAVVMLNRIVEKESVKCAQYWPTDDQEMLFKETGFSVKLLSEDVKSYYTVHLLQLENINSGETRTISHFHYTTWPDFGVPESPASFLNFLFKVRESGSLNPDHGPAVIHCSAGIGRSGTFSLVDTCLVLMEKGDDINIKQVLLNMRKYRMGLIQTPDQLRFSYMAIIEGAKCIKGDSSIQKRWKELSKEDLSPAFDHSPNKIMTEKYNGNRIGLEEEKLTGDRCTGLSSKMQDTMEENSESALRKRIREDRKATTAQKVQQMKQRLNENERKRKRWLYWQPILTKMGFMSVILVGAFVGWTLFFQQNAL

[3] = molecular target: Tyrosine-protein phosphatase non-receptor type 6 (Homo sapiens, UniProt P29350); test: Inhibition of SHP-1 (unknown origin)
[4] = molecular target: Receptor-type tyrosine-protein phosphatase F (Homo sapiens, UniProt P10586); test: Inhibition of LAR (unknown origin)
[5] = molecular target: T3, Tyrosine-protein phosphatase non-receptor type 11 (Homo sapiens, UniProt Q06124); test: Inhibition of SHP-2 (unknown origin)
T3 sequence (Q06124 whole entry): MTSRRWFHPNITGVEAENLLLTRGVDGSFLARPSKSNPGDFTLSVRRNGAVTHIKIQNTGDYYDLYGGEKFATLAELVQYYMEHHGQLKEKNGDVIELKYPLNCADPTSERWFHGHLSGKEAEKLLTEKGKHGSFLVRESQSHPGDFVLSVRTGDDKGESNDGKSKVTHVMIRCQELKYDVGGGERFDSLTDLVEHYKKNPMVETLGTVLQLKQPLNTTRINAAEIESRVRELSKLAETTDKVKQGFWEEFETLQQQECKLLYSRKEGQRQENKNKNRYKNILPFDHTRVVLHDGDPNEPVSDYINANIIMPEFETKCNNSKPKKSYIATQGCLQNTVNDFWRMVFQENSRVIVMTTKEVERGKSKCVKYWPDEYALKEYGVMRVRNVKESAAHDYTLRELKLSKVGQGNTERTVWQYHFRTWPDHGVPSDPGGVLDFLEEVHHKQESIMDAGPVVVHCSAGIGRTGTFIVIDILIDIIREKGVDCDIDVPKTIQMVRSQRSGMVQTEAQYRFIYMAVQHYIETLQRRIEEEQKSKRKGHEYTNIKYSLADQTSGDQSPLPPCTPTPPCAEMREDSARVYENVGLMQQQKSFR

[6] = molecular target: T4, M-phase inducer phosphatase 2 (Homo sapiens, UniProt P30305); test: Inhibition of CDC25B (unknown origin)
T4 sequence (P30305 whole entry): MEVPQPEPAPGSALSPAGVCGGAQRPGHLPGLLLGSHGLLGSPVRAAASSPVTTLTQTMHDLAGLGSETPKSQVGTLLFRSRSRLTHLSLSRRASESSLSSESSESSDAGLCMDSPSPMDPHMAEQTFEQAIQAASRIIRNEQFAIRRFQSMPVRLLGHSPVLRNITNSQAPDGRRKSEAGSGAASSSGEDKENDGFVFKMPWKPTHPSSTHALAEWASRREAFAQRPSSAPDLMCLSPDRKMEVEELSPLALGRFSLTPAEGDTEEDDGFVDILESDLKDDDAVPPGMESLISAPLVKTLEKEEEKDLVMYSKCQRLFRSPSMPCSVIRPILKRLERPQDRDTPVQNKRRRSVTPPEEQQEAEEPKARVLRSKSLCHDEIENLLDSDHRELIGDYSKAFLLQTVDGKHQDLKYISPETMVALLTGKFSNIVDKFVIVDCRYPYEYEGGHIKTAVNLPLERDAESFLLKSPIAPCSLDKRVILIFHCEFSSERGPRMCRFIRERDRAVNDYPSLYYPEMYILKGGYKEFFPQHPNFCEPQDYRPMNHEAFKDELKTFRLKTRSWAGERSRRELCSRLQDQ

Homo sapiens = species: Homo sapiens; test: Selectivity ratio of IC50 for TCPTP (unknown origin) to IC50 for GST-tagged PTP1B (unknown origin)
[7] = molecular target: T5, Tyrosine-protein phosphatase non-receptor type 1 (Homo sapiens) (UniProt P18031); test: Inhibition of PTP1B (unknown origin) expressed in CHO cells over-expressing human IR assessed as increase in insulin-mediated IR-beta phosphorylation preincubated for 2 hrs followed by insulin challenge for 10 mins by Western blotting analysis; format: cell-based
T5 sequence (whole entry): T1 sequence (P18031 whole entry)
Summary of the method: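 CHO cells overexpressing human IR, grown in Ham's F-12 with 10% FBS at 37 °C, 5% CO2. Cells were serum-starved 2 h, then exposed to compound for 2 h (0.2% DMSO vehicle; 1 mM sodium orthovanadate as positive control). They were then stimulated with 10 nM insulin for 10 min. Lysates were run on 8% SDS-PAGE and immunoblotted with anti-pTyr, using β-actin as the loading control.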

[8] = molecular target: T5, Tyrosine-protein phosphatase non-receptor type 1 (Homo sapiens); conditions: CHO, 1.25 to 10 uM

Tyrosine-protein phosphatase non-receptor type 6, sequence (P29350 whole entry): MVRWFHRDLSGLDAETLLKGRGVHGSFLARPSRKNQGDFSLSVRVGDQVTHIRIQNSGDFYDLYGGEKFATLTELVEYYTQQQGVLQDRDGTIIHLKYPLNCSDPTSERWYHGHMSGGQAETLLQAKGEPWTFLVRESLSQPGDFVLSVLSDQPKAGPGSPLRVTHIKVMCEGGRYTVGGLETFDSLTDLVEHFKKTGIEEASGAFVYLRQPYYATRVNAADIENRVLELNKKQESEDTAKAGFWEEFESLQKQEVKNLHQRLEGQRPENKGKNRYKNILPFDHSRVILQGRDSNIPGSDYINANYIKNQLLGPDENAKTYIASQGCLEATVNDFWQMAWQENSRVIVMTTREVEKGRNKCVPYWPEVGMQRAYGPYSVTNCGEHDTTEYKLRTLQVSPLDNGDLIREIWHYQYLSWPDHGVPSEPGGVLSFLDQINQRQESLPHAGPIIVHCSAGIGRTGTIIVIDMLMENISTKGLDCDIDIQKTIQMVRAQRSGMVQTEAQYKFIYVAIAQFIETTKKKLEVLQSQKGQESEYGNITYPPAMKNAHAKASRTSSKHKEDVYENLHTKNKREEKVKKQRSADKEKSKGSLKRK
Receptor-type tyrosine-protein phosphatase F, sequence (P10586 whole entry): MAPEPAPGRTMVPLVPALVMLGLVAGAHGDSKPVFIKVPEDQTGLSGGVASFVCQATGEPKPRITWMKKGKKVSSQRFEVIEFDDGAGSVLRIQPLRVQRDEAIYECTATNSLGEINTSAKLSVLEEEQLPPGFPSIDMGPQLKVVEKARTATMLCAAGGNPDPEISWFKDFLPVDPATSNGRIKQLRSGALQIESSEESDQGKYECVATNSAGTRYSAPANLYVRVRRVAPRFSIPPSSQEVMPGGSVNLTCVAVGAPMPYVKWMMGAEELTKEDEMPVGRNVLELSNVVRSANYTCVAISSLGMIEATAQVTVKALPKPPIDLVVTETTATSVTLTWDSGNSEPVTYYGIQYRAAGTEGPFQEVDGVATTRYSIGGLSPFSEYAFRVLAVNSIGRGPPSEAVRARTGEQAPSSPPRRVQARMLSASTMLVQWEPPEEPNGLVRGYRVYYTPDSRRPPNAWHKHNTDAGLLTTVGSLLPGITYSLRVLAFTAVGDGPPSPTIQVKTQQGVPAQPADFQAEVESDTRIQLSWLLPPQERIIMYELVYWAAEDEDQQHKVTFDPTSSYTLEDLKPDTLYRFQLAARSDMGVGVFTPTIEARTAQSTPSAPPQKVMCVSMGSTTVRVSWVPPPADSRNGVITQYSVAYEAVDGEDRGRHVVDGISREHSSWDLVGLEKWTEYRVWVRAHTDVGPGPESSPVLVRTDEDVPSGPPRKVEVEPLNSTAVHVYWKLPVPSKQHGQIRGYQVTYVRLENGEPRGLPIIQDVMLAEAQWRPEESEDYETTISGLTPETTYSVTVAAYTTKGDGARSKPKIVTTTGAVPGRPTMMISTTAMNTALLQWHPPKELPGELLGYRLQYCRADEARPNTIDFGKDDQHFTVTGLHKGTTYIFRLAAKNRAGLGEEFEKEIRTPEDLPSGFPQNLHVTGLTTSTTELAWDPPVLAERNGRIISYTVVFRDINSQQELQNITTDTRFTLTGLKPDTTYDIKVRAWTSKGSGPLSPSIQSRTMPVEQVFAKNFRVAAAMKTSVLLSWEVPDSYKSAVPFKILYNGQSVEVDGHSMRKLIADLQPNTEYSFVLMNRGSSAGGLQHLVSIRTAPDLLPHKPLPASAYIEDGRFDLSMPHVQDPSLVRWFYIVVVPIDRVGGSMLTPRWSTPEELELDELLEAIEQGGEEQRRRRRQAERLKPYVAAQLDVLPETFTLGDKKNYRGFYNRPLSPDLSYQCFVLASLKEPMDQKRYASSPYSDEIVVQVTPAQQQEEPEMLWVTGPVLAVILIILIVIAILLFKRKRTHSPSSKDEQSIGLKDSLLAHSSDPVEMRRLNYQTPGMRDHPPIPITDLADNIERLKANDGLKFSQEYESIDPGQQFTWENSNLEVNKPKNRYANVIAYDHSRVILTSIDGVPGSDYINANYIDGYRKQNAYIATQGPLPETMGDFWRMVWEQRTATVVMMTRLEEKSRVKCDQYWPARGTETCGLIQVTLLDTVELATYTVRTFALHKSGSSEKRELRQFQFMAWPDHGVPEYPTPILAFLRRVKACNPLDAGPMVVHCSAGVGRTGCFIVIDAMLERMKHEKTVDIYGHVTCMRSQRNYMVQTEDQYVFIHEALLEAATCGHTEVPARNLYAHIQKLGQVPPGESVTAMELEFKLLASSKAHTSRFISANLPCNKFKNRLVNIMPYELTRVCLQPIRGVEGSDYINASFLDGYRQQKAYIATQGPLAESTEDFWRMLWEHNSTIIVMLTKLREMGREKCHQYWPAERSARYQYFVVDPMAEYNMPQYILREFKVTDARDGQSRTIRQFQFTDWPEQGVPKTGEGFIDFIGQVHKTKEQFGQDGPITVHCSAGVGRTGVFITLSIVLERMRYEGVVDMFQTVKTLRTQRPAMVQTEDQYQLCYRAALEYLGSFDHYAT

IC50 [1]: 5.56 µM
Structure (SMILES): O=C(CCc1c[nH]c2ccccc12)N[C@@H](Cc1ccc(OCc2ccccc2)cc1)c1nc(C(=O)Nc2ccccc2C(=O)O)c(-c2ccccc2)s1

IC50 [1]: 4.42 µM
Structure (SMILES): COC(=O)c1ccc(NC(=O)c2csc([C@H](Cc3ccc(OCc4ccccc4)cc3)NC(=O)C3CCCCC3)n2)cc1

IC50 [1]: 8.12 µM
Structure (SMILES): O=C(Nc1ccccc1C(=O)O)c1csc([C@H](Cc2ccc(OCc3ccccc3)cc2)NC(=O)C2CCCCC2)n1

IC50 [1]: 1.12 µM
IC50 [2]: 3.98 µM
IC50 [3]: 10.6 µM
IC50 [4]: > 20 µM
IC50 [5]: 10.1 µM
IC50 [6]: 9.74 µM
Ratio IC50 (Homo sapiens): 3.6
Structure (SMILES): O=C(CCc1c[nH]c2ccccc12)N[C@@H](Cc1ccc(OCc2ccccc2)cc1)c1nc(C(=O)Nc2cc(C(=O)O)ccc2F)c(-c2ccccc2)s1

IC50 [1]: 4.18 µM
Structure (SMILES): O=C(CCc1c[nH]c2ccccc12)N[C@@H](Cc1ccc(OCc2ccccc2)cc1)c1nc(C(=O)Nc2cccc(F)c2C(=O)O)c(-c2ccccc2)s1

IC50 [1]: 8.44 µM
inhibition [7]: inactive
Structure (SMILES): CCOC(=O)/C(C)=C\C(C)=C\c1nc([C@H](Cc2ccc(OCc3ccccc3)cc2)NC(=O)C2CCCCC2)sc1-c1ccccc1

IC50 [1]: 1.17 µM
IC50 [2]: 3.97 µM
IC50 [3]: 6.93 µM
IC50 [4]: > 20 µM
IC50 [5]: 11.7 µM
IC50 [6]: 2.51 µM
Ratio IC50 (Homo sapiens): 3.4
Structure (SMILES): O=C(O)c1cccc(NC(=O)c2nc([C@H](Cc3ccc(OCc4ccccc4)cc3)NC(=O)C3CCCCC3)sc2-c2ccccc2)c1

IC50 [1]: 10.6 µM
Structure (SMILES): COC(=O)c1cccc(NC(=O)c2csc([C@H](Cc3ccc(OCc4ccccc4)cc3)NC(=O)C3CCCCC3)n2)c1

IC50 [1]: 4.88 µM
Structure (SMILES): O=C(O)c1ccc(NC(=O)c2csc([C@H](Cc3ccc(OCc4ccccc4)cc3)NC(=O)C3CCCCC3)n2)cc1

IC50 [1]: 2.56 µM
Structure (SMILES): O=C(CCc1c[nH]c2ccccc12)N[C@@H](Cc1ccc(OCc2ccccc2)cc1)c1nc(C(=O)Nc2ccc(C(=O)O)c(F)c2)c(-c2ccccc2)s1

IC50 [1]: 1.18 µM
Structure (SMILES): O=C(CCc1c[nH]c2ccccc12)N[C@@H](Cc1ccc(OCc2ccccc2)cc1)c1nc(C(=O)Nc2cc(Br)ccc2C(=O)O)c(-c2ccccc2)s1

IC50 [1]: 14.7 µM
inhibition [7]: inactive
Structure (SMILES): C/C(=C/C(C)=C/c1csc([C@H](Cc2ccc(OCc3ccccc3)cc2)NC(=O)C2CCCCC2)n1)C(=O)O

IC50 [1]: 0.77 µM
Structure (SMILES): O=C(CCc1c[nH]c2ccccc12)N[C@@H](Cc1ccc(OCc2ccccc2)cc1)c1nc(C(=O)Nc2ccc(C(=O)O)cc2F)c(-c2ccccc2)s1

IC50 [1]: 2.28 µM
Structure (SMILES): O=C(CCc1c[nH]c2ccccc12)N[C@@H](Cc1ccc(OCc2ccccc2)cc1)c1nc(C(=O)Nc2ccc(C(=O)O)cc2)c(-c2ccccc2)s1

IC50 [1]: 6 µM
Structure (SMILES): O=C(O)c1cccc(NC(=O)c2csc([C@H](Cc3ccc(OCc4ccccc4)cc3)NC(=O)C3CCCCC3)n2)c1

IC50 [1]: 13.5 µM
inhibition [7]: inactive
Structure (SMILES): CCOC(=O)/C(C)=C\C(C)=C\c1nc([C@H](Cc2ccc(OCc3ccccc3)cc2)NC(=O)C2CCCCC2)sc1C

IC50 [1]: 10.9 µM
inhibition [8]: Active
Structure (SMILES): C/C(=C/C(C)=C/c1nc([C@H](Cc2ccc(OCc3ccccc3)cc2)NC(=O)C2CCCCC2)sc1-c1ccccc1)C(=O)O

inhibition [7]: inactive
Structure (SMILES): CCOC(=O)/C(C)=C\C(C)=C\c1csc([C@H](Cc2ccc(OCc3ccccc3)cc2)NC(=O)C2CCCCC2)n1

IC50 [1]: 1.01 µM
IC50 [2]: 3.38 µM
IC50 [3]: 7.53 µM
IC50 [4]: > 20 µM
IC50 [5]: 5.3 µM
IC50 [6]: 7.37 µM
Ratio IC50 (Homo sapiens): 3.3
inhibition [7]: Dose-dependent effect
Structure (SMILES): O=C(CCc1c[nH]c2ccccc12)N[C@@H](Cc1ccc(OCc2ccccc2)cc1)c1nc(C(=O)Nc2cccc(C(=O)O)c2)c(-c2ccccc2)s1

IC50 [1]: 0.71 µM
Structure (SMILES): O=C(CCc1c[nH]c2ccccc12)N[C@@H](Cc1ccc(OCc2ccccc2)cc1)c1nc(C(=O)Nc2cc(Cl)ccc2C(=O)O)c(-c2ccccc2)s1

IC50 [1]: 1.42 µM
IC50 [2]: 3.36 µM
IC50 [3]: 8.79 µM
IC50 [4]: > 20 µM
IC50 [5]: 6.79 µM
IC50 [6]: 4.94 µM
Ratio IC50 (Homo sapiens): 2.4
Structure (SMILES): O=C(CCc1c[nH]c2ccccc12)N[C@@H](Cc1ccc(OCc2ccccc2)cc1)c1nc(C(=O)Nc2ccc(Cl)c(C(=O)O)c2)c(-c2ccccc2)s1

IC50 [1]: 1.62 µM
Structure (SMILES): O=C(CCc1c[nH]c2ccccc12)N[C@@H](Cc1ccc(OCc2ccccc2)cc1)c1nc(C(=O)Nc2ccc(F)c(C(=O)O)c2)c(-c2ccccc2)s1

IC50 [1]: 2.82 µM
Structure (SMILES): O=C(CCc1c[nH]c2ccccc12)N[C@@H](Cc1ccc(OCc2ccccc2)cc1)c1nc(C(=O)Nc2ccc(F)cc2C(=O)O)c(-c2ccccc2)s1

IC50 [1]: 2.68 µM
Structure (SMILES): COC(=O)c1cccc(NC(=O)c2nc([C@H](Cc3ccc(OCc4ccccc4)cc3)NC(=O)CCc3c[nH]c4ccccc34)sc2-c2ccccc2)c1

IC50 [1]: 9.54 µM
inhibition [7]: inactive
Structure (SMILES): CCOC(=O)/C(C)=C\C(C)=C\c1nc([C@H](Cc2ccc(OCc3ccccc3)cc2)NC(=O)C2CCCCC2)sc1CC(C)C

IC50 [1]: 3.79 µM
Structure (SMILES): COC(=O)c1cccc(NC(=O)c2nc([C@H](Cc3ccc(OCc4ccccc4)cc3)NC(=O)C3CCCCC3)sc2-c2ccccc2)c1

IC50 [1]: 8.79 µM
Structure (SMILES): COC(=O)c1ccccc1NC(=O)c1csc([C@H](Cc2ccc(OCc3ccccc3)cc2)NC(=O)C2CCCCC2)n1
